CHT PAM: CHT positive allosteric modulators, primary screen, cell-based, membrane potential dye, choline EC20. High affinity choline transporter 1 (Homo sapiens), Q9GZV3. CHT-expressing cells; hits give high values; LV-AA mutant CHT in HEK293 cells. B-score at 10 µM. hit rate 0.49% among 310,000. AID 488977, 2010;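 active = initial fluorescence not abnormally high and integrated response B-score, plate-corrected, over 3 SD above library mean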
HSF1 inh: HSF1 inhibitors in luciferase reporter cells, primary screen, cell-based, NIH3T3, luminescence | AID 2098, 2009 | activity change, negative = inhibition, % at 7.5 µM (by protocol) | NIH3T3-HGL HSE-luciferase, MG132-induced, luminescence 8 h; hits give low values | hit rate 0.77% among 300,000;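 active = more than half of replicate wells show activity change below -50%, luminescence cut by over half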;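 also: luciferase reports HSF-1 transcriptional activity via heat shock element; 0% = median of DMSO wells and -100% = zero luminescence signal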
PHOSPHO1 block: PubChem AID 1565. recombinant PHOSPHO1, absorbance phosphatase assay. Phosphoethanolamine/phosphocholine phosphatase (Homo sapiens), Q8TCT1. inhibition, % at 13.3 µM. hit rate 1.1% among 290,000; in the data active = inhibition above about 60%
Target sequence (Q8TCT1 whole entry, looked up): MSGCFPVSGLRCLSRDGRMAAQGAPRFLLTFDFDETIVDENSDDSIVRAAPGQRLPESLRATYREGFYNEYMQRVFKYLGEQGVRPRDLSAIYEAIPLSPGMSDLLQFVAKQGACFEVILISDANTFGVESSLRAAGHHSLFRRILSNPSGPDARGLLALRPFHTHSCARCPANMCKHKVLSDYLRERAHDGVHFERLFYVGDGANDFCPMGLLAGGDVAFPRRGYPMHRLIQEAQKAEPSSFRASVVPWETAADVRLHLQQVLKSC
Hep lipid drop: inhibitors of hepatocyte lipid droplet formation, primary screen, imaging, high-throughput imaging, BODIPY stain; AML12 mouse hepatocytes, oleate lipid droplets; inhibition, % at 6.5 µM; hit rate 0.4% among 240,000;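 active = lipid droplet intensity inhibited by at least 50%, with more than 500 cells counted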
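Test system: AML12 hepatocytes (mouse); reagent: oleate loading, 100 µM; dosing: one dose, 6.5 µM compound; incubation: overnight exposure; signal: fluorescence imaging, 20x objective, two fields per well; read-out basis: % inhibition of corrected integrated BODIPY droplet signal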
CHT inh: inhibitors of human choline transporter CHT | High affinity choline transporter 1 (Homo sapiens), Q9GZV3 | CHT-expressing cells, membrane potential dye, choline response; hits give low values | B-score at 10 µM | hit rate 0.86% among 310,000;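 active = B-score over 3 SD under the library average, and starting fluorescence ratio not unusually high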;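 also: choline stimulus applied at its EC90 after an EC20 pre-addition; B-score computed on integrated fluorescence ratio after choline addition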
HSF1 activator: HSF-1 activators, primary screen, NIH3T3-HGL cells, MG132 stress, luminescence, single point; activation, % at 9 µM; NIH3T3-HGL HSF-1 luciferase reporter, 8 h; 100% = twice DMSO control signal; hit rate 1.7% among 300,000; AID 504408, 2011;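 active = mean replicate activation of at least 50% with a set share of replicates each reaching 50%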;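 also: 0% = median of the neutral control wells and 100% = twice that signal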
CHT inh conf: CHT inhibitors, confirmation, cell-based, membrane potential dye, duplicate | CHT-expressing cells, choline membrane potential dye; LV-to-AA substituted CHT, HEK293 cells | CHT activity remaining % of control (hits give low values), % at 10 µM | hit rate 70% among 2,400 | shares compounds with CHT inh;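 active = choline transporter activity left, mean of duplicates at 10 µM, below buffer-only control mean minus 3 SD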;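 also: depolarization triggered by choline at its EC90 following an EC20 pre-addition; 0% = hemicholinium-3 full block and 100% = buffer-only control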
HEK293 CHT ctr: membrane potential effects in parental HEK293, counter-screen for CHT inhibitor project, cell-based, membrane potential dye; choline response; active = decrease or increase beyond buffer ±3SD; membrane potential ratio readout (active if shifted either direction beyond buffer ±3SD; no single direction) at 10 µM; hit rate 4% among 2,400; shares compounds with CHT inh;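 also: parental cells lack the transporter so any hit is non-specific; ratio is peak minus trough fluorescence over baseline after EC90 choline challenge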
Starred values were filed as active, the others as inactive. This is a sample that favours compounds with a hit; in the whole collection about 4.9% have one here.

For CN(C(=O)c1ccc(F)cc1)c1ccccc1C(=O)NCc1ccccc1 the results were CHT PAM inactive, HSF1 inh -6, PHOSPHO1 block 34, Hep lipid drop -1, CHT inh inactive and HSF1 activator -10.
For C=CCn1c(SCc2ccc(F)cc2)nc2c1c(=O)[nH]c(=O)n2C the results were CHT PAM inactive, HSF1 inh 10, PHOSPHO1 block 9, CHT inh -6*, HSF1 activator 16, CHT inh conf inactive and HEK293 CHT ctr inactive.
For Cc1ccc(N2NC(=O)/C(=C\c3cc4c(cc3[N+](=O)[O-])OCO4)C2=O)cc1C the results were CHT PAM inactive, HSF1 inh -12, PHOSPHO1 block -5, Hep lipid drop 0, CHT inh -5*, HSF1 activator 3, CHT inh conf 42%* and HEK293 CHT ctr inactive.
`O=C1/C(=C\c2ccccn2)SC(=S)N1c1ccc(S(=O)(=O)Nc2nccs2)cc1` gave CHT PAM inactive, HSF1 inh -2, PHOSPHO1 block 3, Hep lipid drop -1, CHT inh -7*, HSF1 activator -11, CHT inh conf inactive and HEK293 CHT ctr inactive.
Screening CCCc1cc(C(=O)NNC(=S)NC(C)c2ccccc2)cs1 (configuration not stated) returned CHT PAM inactive, HSF1 inh 0, PHOSPHO1 block 83*, CHT inh -6.2*, HSF1 activator 4, CHT inh conf 18%* and HEK293 CHT ctr inactive.
Cc1ccc(C)c(NC(=O)C2=CCN(S(=O)(=O)c3ccc(F)cc3)CC2)c1 was read as CHT PAM inactive, HSF1 inh 7, PHOSPHO1 block -9, Hep lipid drop -9, CHT inh inactive and HSF1 activator 29.
`COc1cc(CNc2ccc(N3CCCCC3)cc2)ccc1OCC(=O)NC(C)(C)C` gave CHT PAM inactive, HSF1 inh -7, PHOSPHO1 block 39, Hep lipid drop -26, CHT inh -9.9*, HSF1 activator -10, CHT inh conf 47%* and HEK293 CHT ctr inactive.
Screening O=C(Nc1ccc(S(=O)(=O)N2CCCC2)cc1)c1ccc(Br)o1 returned CHT PAM inactive, HSF1 inh -1, PHOSPHO1 block 2, Hep lipid drop -6, CHT inh inactive and HSF1 activator 29.
`O=C(c1ccc(COc2ccccc2[N+](=O)[O-])o1)N1CCCCCC1` gave CHT PAM inactive, HSF1 inh 8, PHOSPHO1 block 1, CHT inh -6.1*, HSF1 activator 10, CHT inh conf 69%* and HEK293 CHT ctr inactive.
Screening C=CCn1c(SCc2nc3ccccc3c(=O)[nH]2)nc2ccccc2c1=O returned CHT PAM inactive, HSF1 inh 22, PHOSPHO1 block 10, Hep lipid drop -19, CHT inh inactive and HSF1 activator 45.
Screening CCc1cccc(CC)c1NC(=O)c1cccc(NC(=O)c2ccccc2)c1 returned CHT PAM inactive, HSF1 inh -3, PHOSPHO1 block 14, CHT inh -5.6*, HSF1 activator 14, CHT inh conf 65%* and HEK293 CHT ctr inactive.
Screening O=[N+]([O-])c1cc(C(F)(F)F)ccc1NCCCCNS(=O)(=O)c1ccc2ccccc2c1 returned CHT PAM inactive, HSF1 inh 9, PHOSPHO1 block -14, CHT inh inactive and HSF1 activator 3.
